Source: PMC5089614 (British Journal of Clinical Pharmacology, 2016)
Entries after “also recorded” stand apart in the source; their conditions may differ. Like-named read-outs stand apart in the source and are kept apart here.

Columns and labels:
[1] = Safety/tolerability: adverse events graded by NCI CTCAE v4.03; format: in vivo, human
Procedure, shortened: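 Solid tumour patients got oral test compound by hepatic group: normal 4 mg, moderate 2.3 mg, severe 1.5 mg. Dosing continued in a second part, with escalation allowed up to 4 mg. AEs were monitored from first dose until 30 days after the last dose and graded by CTCAE v4.03. Safety population was all patients with ≥1 dose. Investigators assigned relatedness.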

[2] = cited from earlier work
plasma proteins = format: in vitro ADME, human
Procedure, shortened: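 Each patient's predose plasma was spiked with test compound at 70 or 280 ng ml−1 and run in triplicate by rapid equilibrium dialysis. Dialysis was 3 h at 37 °C against isotonic sodium phosphate buffer (120 mM, pH 7.5) across an 8000-Da cut-off membrane. Donor plasma and receiver buffer were each mixed 50:50 with the opposite matrix and quantified by LC/MS/MS.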

[3] = moderate impairment 2.3 mg (n = 15)
[4] = n = 1, not attributed to ixazomib
[5] = severe hepatic impairment group
[6] = severe impairment 1.5 mg (n = 20)

## CC(C)C[C@H](NC(=O)CNC(=O)c1cc(Cl)ccc1Cl)B(O)O [ixazomib]
[1]; all patients (N = 48)
  Drug-related AEs, patients: 46%
  Drug-related decreased appetite: 8%
  Drug-related dehydration: 6%
  Drug-related diarrhoea: 6%
  Drug-related fatigue: 8%
  Drug-related nausea: 17%
  Drug-related vomiting: 10%
  drug-related serious dehydration: 4%
  drug-related serious dyspnoea: 2%
  drug-related serious fall: 2%
  drug-related serious oesophageal ulcer: 2%
  grade 3 drug-related anaemia: 2%
  grade 3 drug-related dehydration: 6%
  grade 3 drug-related fall: 2%
  grade 3 drug-related fatigue: 4%
  grade 4 drug-related AE: no drug‐related grade 4 adverse events; also recorded: no patient had a grade 4 drug‐related AE
  patients with serious AEs: 65%
  rate of on-study deaths: 29%
[1]; all patients, none related to ixazomib, all related to progressive disease
  on-study deaths, number: 14
[1]; five serious AEs in four patients
  patients with drug-related serious AEs: 8%
[1]; moderate hepatic impairment, 2.3 mg
  incidence of drug-related grade ≥3 AEs: 20%
[1]; [3]
  Abdominal pain, any-grade TEAE: 2 (13) n (%)
  Acute renal failure, any-grade TEAE: 1 (7) n (%)
  Acute renal failure, grade ≥3 TEAE: 1 (7) n (%)
  Anaemia, any-grade TEAE: 3 (20) n (%)
  Anaemia, grade ≥3 TEAE: 1 (7) n (%)
  Any-grade AE: 15 (100) n (%)
  Ascites, any-grade TEAE: 3 (20) n (%)
  Ascites, grade ≥3 TEAE: 2 (13) n (%)
  Back pain, any-grade TEAE: 0 n (%)
  Cough, any-grade TEAE: 2 (13) n (%)
  Decreased appetite, any-grade TEAE: 2 (13) n (%)
  Dehydration, any-grade TEAE: 2 (13) n (%)
  Dehydration, grade ≥3 TEAE: 2 (13) n (%)
  Diarrhoea, any-grade TEAE: 1 (7) n (%)
  Dyspnoea, any-grade TEAE: 3 (20) n (%)
  Fatigue, any-grade TEAE: 4 (27) n (%)
  Fatigue, grade ≥3 TEAE: 1 (7) n (%)
  Grade ≥3 AE: 13 (87) n (%)
  Hyperbilirubinaemia, any-grade TEAE: 5 (33) n (%)
  Hyperbilirubinaemia, grade ≥3 TEAE: 5 (33) n (%)
  Hyperkalaemia, any-grade TEAE: 2 (13) n (%)
  Hypotension, any-grade TEAE: 1 (7) n (%)
  Hypotension, grade ≥3 TEAE: 1 (7) n (%)
  Insomnia, any-grade TEAE: 2 (13) n (%)
  Leukocytosis, grade ≥3 TEAE: 1 (7) n (%)
  Nausea, any-grade TEAE: 4 (27) n (%)
  Peripheral oedema, any-grade TEAE: 9 (60) n (%)
  Pyrexia, any-grade TEAE: 2 (13) n (%)
  Upper abdominal pain, any-grade TEAE: 1 (7) n (%)
  Vomiting, any-grade TEAE: 2 (13) n (%)
[1]; [4]
  discontinuation owing to acute hepatic failure: 2%
  discontinuation owing to acute renal failure: 2%
  discontinuation owing to axillary pain/groin pain: 2%
  discontinuation owing to confusional state: 2%
  discontinuation owing to peritoneal haemorrhage: 2%
  discontinuation owing to progression of pancreatic carcinoma: 2%
[1]; normal function 4 mg (n = 13)
  Abdominal pain, any-grade TEAE: 2 (15) n (%)
  Acute renal failure, any-grade TEAE: 0 n (%)
  Acute renal failure, grade ≥3 TEAE: 0 n (%)
  Anaemia, any-grade TEAE: 2 (15) n (%)
  Anaemia, grade ≥3 TEAE: 1 (8) n (%)
  Any-grade AE: 13 (100) n (%)
  Ascites, any-grade TEAE: 0 n (%)
  Ascites, grade ≥3 TEAE: 0 n (%)
  Back pain, any-grade TEAE: 2 (15) n (%)
  Cough, any-grade TEAE: 1 (8) n (%)
  Decreased appetite, any-grade TEAE: 7 (54) n (%)
  Dehydration, any-grade TEAE: 3 (23) n (%)
  Dehydration, grade ≥3 TEAE: 0 n (%)
  Diarrhoea, any-grade TEAE: 4 (31) n (%)
  Dyspnoea, any-grade TEAE: 4 (31) n (%)
  Fatigue, any-grade TEAE: 6 (46) n (%)
  Fatigue, grade ≥3 TEAE: 2 (15) n (%)
  Grade ≥3 AE: 6 (46) n (%)
  Hyperbilirubinaemia, any-grade TEAE: 0 n (%)
  Hyperbilirubinaemia, grade ≥3 TEAE: 0 n (%)
  Hyperkalaemia, any-grade TEAE: 1 (8) n (%)
  Hypotension, any-grade TEAE: 0 n (%)
  Hypotension, grade ≥3 TEAE: 0 n (%)
  Insomnia, any-grade TEAE: 3 (23) n (%)
  Leukocytosis, grade ≥3 TEAE: 0 n (%)
  Nausea, any-grade TEAE: 9 (69) n (%)
  Peripheral oedema, any-grade TEAE: 2 (15) n (%)
  Pyrexia, any-grade TEAE: 1 (8) n (%)
  Upper abdominal pain, any-grade TEAE: 2 (15) n (%)
  Vomiting, any-grade TEAE: 7 (54) n (%)
[1]; normal hepatic function, 4 mg
  incidence of drug-related grade ≥3 AEs: 23%
[1]; one patient, grade 2, treatment-related, history of neuropathy
  incidence of peripheral neuropathy (PN): 2%
[1]; seven events in total, all grade 1 or 2, none serious
  patients with rash-related AEs: Five
[1]; [5]
  on-study deaths, number: eight
[1]; severe hepatic impairment, 1.5 mg
  incidence of drug-related grade ≥3 AEs: 5%
[1]; [6]
  Abdominal pain, any-grade TEAE: 2 (10) n (%)
  Acute renal failure, any-grade TEAE: 6 (30) n (%)
  Acute renal failure, grade ≥3 TEAE: 5 (25) n (%)
  Anaemia, any-grade TEAE: 3 (15) n (%)
  Anaemia, grade ≥3 TEAE: 2 (10) n (%)
  Any-grade AE: 20 (100) n (%)
  Ascites, any-grade TEAE: 3 (15) n (%)
  Ascites, grade ≥3 TEAE: 2 (10) n (%)
  Back pain, any-grade TEAE: 3 (15) n (%)
  Cough, any-grade TEAE: 3 (15) n (%)
  Decreased appetite, any-grade TEAE: 1 (5) n (%)
  Dehydration, any-grade TEAE: 3 (15) n (%)
  Dehydration, grade ≥3 TEAE: 2 (10) n (%)
  Diarrhoea, any-grade TEAE: 1 (5) n (%)
  Dyspnoea, any-grade TEAE: 4 (20) n (%)
  Fatigue, any-grade TEAE: 5 (25) n (%)
  Fatigue, grade ≥3 TEAE: 1 (5) n (%)
  Grade ≥3 AE: 18 (90) n (%)
  Hyperbilirubinaemia, any-grade TEAE: 5 (25) n (%)
  Hyperbilirubinaemia, grade ≥3 TEAE: 5 (25) n (%)
  Hyperkalaemia, any-grade TEAE: 2 (10) n (%)
  Hypotension, any-grade TEAE: 4 (20) n (%)
  Hypotension, grade ≥3 TEAE: 2 (10) n (%)
  Insomnia, any-grade TEAE: 1 (5) n (%)
  Leukocytosis, grade ≥3 TEAE: 2 (10) n (%)
  Nausea, any-grade TEAE: 5 (25) n (%)
  Peripheral oedema, any-grade TEAE: 4 (20) n (%)
  Pyrexia, any-grade TEAE: 4 (20) n (%)
  Upper abdominal pain, any-grade TEAE: 2 (10) n (%)
  Vomiting, any-grade TEAE: 4 (20) n (%)
[1]; total (N = 48)
  Abdominal pain, any-grade TEAE: 6 (13) n (%)
  Acute renal failure, any-grade TEAE: 7 (15) n (%)
  Acute renal failure, grade ≥3 TEAE: 6 (13) n (%)
  Anaemia, any-grade TEAE: 8 (17) n (%)
  Anaemia, grade ≥3 TEAE: 4 (8) n (%)
  Any-grade AE: 48 (100) n (%)
  Ascites, any-grade TEAE: 6 (13) n (%)
  Ascites, grade ≥3 TEAE: 4 (8) n (%)
  Back pain, any-grade TEAE: 5 (10) n (%)
  Cough, any-grade TEAE: 6 (13) n (%)
  Decreased appetite, any-grade TEAE: 10 (21) n (%)
  Dehydration, any-grade TEAE: 8 (17) n (%)
  Dehydration, grade ≥3 TEAE: 4 (8) n (%)
  Diarrhoea, any-grade TEAE: 6 (13) n (%)
  Dyspnoea, any-grade TEAE: 11 (23) n (%)
  Fatigue, any-grade TEAE: 15 (31) n (%)
  Fatigue, grade ≥3 TEAE: 4 (8) n (%)
  Grade ≥3 AE: 37 (77) n (%)
  Hyperbilirubinaemia, any-grade TEAE: 10 (21) n (%)
  Hyperbilirubinaemia, grade ≥3 TEAE: 10 (21) n (%)
  Hyperkalaemia, any-grade TEAE: 5 (10) n (%)
  Hypotension, any-grade TEAE: 5 (10) n (%)
  Hypotension, grade ≥3 TEAE: 3 (6) n (%)
  Insomnia, any-grade TEAE: 6 (13) n (%)
  Leukocytosis, grade ≥3 TEAE: 3 (6) n (%)
  Nausea, any-grade TEAE: 18 (38) n (%)
  Peripheral oedema, any-grade TEAE: 15 (31) n (%)
  Pyrexia, any-grade TEAE: 7 (15) n (%)
  Upper abdominal pain, any-grade TEAE: 5 (10) n (%)
  Vomiting, any-grade TEAE: 13 (27) n (%)
[2]; after oral dosing
  half-life: 4 to 9 days
[2]
  renal clearance: 0 to 0.51 L/h
[2]; clinical studies
  median time to reach peak concentration (T max): 30 to 120 min
[2]; population PK analysis, cancer patients, NCI ODWG criteria
  effect of mild hepatic impairment on PK: no clinically relevant PK changes
[2]; population PK analysis, creatinine clearance ≥30 ml min^−1
  effect of mild and moderate renal impairment on PK: did not alter ixazomib PK
Plasma proteins; moderate hepatic impairment group
  bound fraction (mean ± SD): 99.1 ± 0.37%
Plasma proteins; normal hepatic function group
  bound fraction (mean ± SD): 99.2 ± 0.34%
Plasma proteins; [5]
  bound fraction (mean ± SD): 99.0 ± 0.45%
